# V1aR counter = activates human V1a receptor in oxytocin agonist counter-screen | P37288 | CHO-V1R cells, Fluo-8 calcium fluorescence, agonist mode; 0% DMSO, 100% 3 nM vasopressin | activation, % at 3 µM | 0.25% of 320,000 active | AID 2797;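 active = activation above the mean activation of all tested compounds plus 3 SD, per screening run, cut at about 20% in these data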;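 also: signal is peak over basal fluorescence ratio across a 100 second FLIPR read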
# OXTR ag = agonists of human oxytocin receptor. P30559. CHO-OTR cells, Fluo-8 calcium fluorescence; normalized: DMSO 0%, oxytocin 100%. activation, % at 3 µM. 0.32% of 320,000 active. AID 2435;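 active = activation above the mean of all tested compounds plus 3 SD, cutoff set per screening run, cut at about 20% in these data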;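 also: peak over basal fluorescence ratio from a 100 s FLIPR kinetic read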
# Target sequence (P30559 whole entry, looked up): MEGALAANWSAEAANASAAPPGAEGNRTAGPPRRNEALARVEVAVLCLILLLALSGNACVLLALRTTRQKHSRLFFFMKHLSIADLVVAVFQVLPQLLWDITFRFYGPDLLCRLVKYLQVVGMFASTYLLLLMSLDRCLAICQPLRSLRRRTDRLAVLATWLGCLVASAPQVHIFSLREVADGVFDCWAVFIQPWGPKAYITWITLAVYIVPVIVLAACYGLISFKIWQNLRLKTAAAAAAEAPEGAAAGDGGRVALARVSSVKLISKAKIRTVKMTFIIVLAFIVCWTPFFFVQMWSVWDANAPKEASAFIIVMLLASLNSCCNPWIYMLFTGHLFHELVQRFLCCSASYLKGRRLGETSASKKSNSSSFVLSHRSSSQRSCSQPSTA
# OXTR potentiator = potentiators of human oxytocin receptor; CHO-OTR cells, Fluo-8 calcium fluorescence, potentiator mode; 0% = oxytocin EC15, 100% = EC100; activation, % at 3 µM; 0.061% of 320,000 active;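 active = activation above that plate's cutoff, the mean activation of tested compounds plus 3 SD, cut at about 6.6% in these data, passing the limit was not always enough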;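 also: 100% uses oxytocin at 75 nM as the full agonist control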
#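 Material: CHO-OTR cells, human receptor; compound dosing: single dose, 3.0 µM nominal final compound concentration; schedule: 6 min compound pre-incubation at room temperature, 100 s kinetic read; measured by: kinetic Fluo-8 calcium fluorescence; read-out basis: % activation vs EC15 and EC100 oxytocin; controls: EC15 oxytocin alone as 0%, 75 nM oxytocin as 100%; replicates: singlicate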
# TAAR1 antagonist = human TAAR1 antagonism. Q96RJ0. inhibition, % at 3 µM. 1.5% of 360,000 active. AID 624466. CHO RD-HGA16 TAAR1, Fluo-8 calcium fluorescence, antagonist;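 active = inhibition above a per-plate cutoff, the mean inhibition of test compounds on that plate plus 3 SD, cut at about 49% in these data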;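 also: 0% = DMSO plus EC80 beta-PEA response and 100% = DMSO alone without agonist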
# Target sequence (Q96RJ0 whole entry, looked up): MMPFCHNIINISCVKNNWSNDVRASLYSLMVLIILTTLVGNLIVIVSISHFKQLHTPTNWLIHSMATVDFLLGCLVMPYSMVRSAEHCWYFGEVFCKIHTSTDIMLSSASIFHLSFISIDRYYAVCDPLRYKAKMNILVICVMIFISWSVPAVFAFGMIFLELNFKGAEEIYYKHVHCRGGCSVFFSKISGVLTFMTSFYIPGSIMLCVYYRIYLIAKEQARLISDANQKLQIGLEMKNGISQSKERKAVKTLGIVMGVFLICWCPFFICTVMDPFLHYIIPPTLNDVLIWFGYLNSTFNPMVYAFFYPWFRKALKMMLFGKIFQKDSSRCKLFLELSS
#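 Test system – hTAAR1-expressing CHO RD-HGA16 cells, Gα16-coupled · Also added – β-PEA at EC80 concentration, post-compound challenge · Compound – 3 µM, single point · Incubation – dye loading 75 min at 37 °C, then 30 min room temperature · Measured by – Fluo-8 intracellular calcium dye fluorescence, real-time kinetic reads · Benchmarks – vehicle and agonist controls · Replicates – singlicate, one well per test compound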
# TAAR1 ag = human TAAR1 agonism. activation, % at 3 µM. CHO RD-HGA16 TAAR1, Fluo-8 calcium fluorescence; vehicle wells 0%, saturating PEA agonist 100%. AID 624467. Q96RJ0. 0.99% of 360,000 active;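 active = activation above the mean activation of all test compounds in the run plus 3 SD, cut at about 38% in these data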
#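 Repeats: no replicates (n 1) | Material: CHO-derived RD-HGA16 cells with stable Gα16 and human TAAR1 | Technique: Kinetic Fluo-8 calcium fluorescence | Schedule: 17-24 h seeding, 75 min 37 °C dye, 30 min RT | Evaluation: % activation from peak over basal fluorescence ratio, DMSO-to-PEA scaled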
# TAAR1 nonsel count = nonselective antagonist in TAAR1 antagonist counter-screen. shares compounds with TAAR1 antagonist. counterscreen cell line, calcium fluorescence, antagonist mode. AID 651780. inhibition, % at 3 µM. 77% of 2,400 active; in the data active = inhibition above about 22%;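 also: CHO-Ga16 host cells stimulated with ATP at an EC80 level; 0% = agonist EC80 plus vehicle and 100% = vehicle without agonist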
# TAAR1 antag conf = human TAAR1 antagonism, confirmed. shares compounds with TAAR1 antagonist. TAAR1-expressing cells, fluorescence antagonist read-out. inhibition, % at 3 µM. 40% of 2,400 active. AID 651785; in the data active = inhibition above about 49%;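 also: CHO-Ga16 host cells challenged with agonist PEA near its EC80; 0% = agonist at EC80 plus vehicle and 100% = vehicle with no agonist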
# Ga16 nonsel ag = nonselective Ga16 agonism, counter-screen | activation, % at 3 µM | 18% of 2,400 active | shares compounds with TAAR1 antagonist | Ga16-expressing cells, calcium fluorescence, agonist counterscreen; in the data active = activation above about 12%;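 also: 0% = vehicle wells and 100% = saturating stimulus response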
# TAAR1 ag counter = activates human TAAR1 in antagonist counter-screen. shares compounds with TAAR1 antagonist. hTAAR1 cell line, fluorescence activation, agonist mode. activation, % at 3 µM. 2% of 2,400 active. AID 651955; in the data active = activation above about 37%;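 also: CHO cells stably expressing TAAR1 with calcium dye readout; 0% = DMSO vehicle and 100% = full agonist response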
# The depositor's hits bear a star; . = not tested or not shown. This is a sample that favours compounds with a hit; in the whole collection about 2.3% have one here.
SMILES,V1aR counter,OXTR ag,OXTR potentiator,TAAR1 antagonist,TAAR1 ag,TAAR1 nonsel count,TAAR1 antag conf,Ga16 nonsel ag,TAAR1 ag counter
COc1ccc(OCCSc2nc3ccccc3n2CC(=O)O)cc1,-0.5,1.9,1.9,4.8,14.9,.,.,.,.
CN(C)C(CNC(=O)c1ccc(NS(=O)(=O)c2ccc(F)cc2)cc1)c1ccco1 (configuration not stated),0.4,1.8,-7.2,-9.2,2.2,.,.,.,.
O=C(Cn1cccc1C(=O)c1ccccc1)NCc1ccccc1Cl,-0.5,-1.5,-2.0,-33.0,3.1,.,.,.,.
COc1ccc(NC(=O)C[C@H]2C(=O)N(CCc3ccccc3)C[C@@H]2c2ccc(OC)cc2)cc1,.,.,.,5.6,21.4,.,.,.,.
CCOC(=O)[C@]12CCC=C1N(Cc1ccccc1)C(=O)[C@H](CC(=O)N1CCN(C(=O)c3ccco3)CC1)C2,.,.,.,-11.8,1.6,.,.,.,.
CC(C)c1ccc(/C=C/C(=O)NCCC2=CCCCC2)cc1,1.2,-0.8,-1.3,4.2,0.7,.,.,.,.
COc1ccccc1CCn1cnc(-c2ccc(F)cc2)c1CC(C)C,.,.,.,62.6*,27.1,29.1*,62.1*,11.1,66.4*
Cc1ccc2c(C)c(C(=O)N(C)C(C)c3ccon3)oc2c1C (configuration not stated),0.2,-1.7,-2.3,-26.2,4.3,.,.,.,.
COc1ccc(N2C(=O)N3[C@@H]4c5ccccc5OC[C@@H]4[C@@H](c4ccccc4)[C@@]3(C)C2=O)cc1,-0.1,1.4,0.5,-18.0,11.8,.,.,.,.
COc1ccccc1CCn1cnc(-c2cccc(Cl)c2)c1CC(C)C,.,.,.,51.2*,13.9,32.6*,52.0*,8.9,38.0*
CCOc1ccc(NC(=O)CCC(=O)N2CCSc3ccccc32)cc1,1.2,2.4,-15.2,61.9*,10.0,24.7*,34.5,6.5,4.5
C[C@H](CO)N1C[C@H](C)[C@@H](CN(C)C(=O)Nc2ccc3c(c2)OCO3)Oc2c(NC(=O)Nc3ccccc3)cccc2C1=O,0.7,0.6,2.6,58.5*,6.6,25.6*,41.3,3.4,4.1
COc1ccc(N2CCN(C(=O)c3cc(-c4cc(OC)ccc4OC)nc4ccccc34)CC2)cc1,0.4,-0.6,-9.4,60.4*,10.4,27.3*,48.9*,10.5,14.8
COc1ccc(C)cc1NC(=O)CC1COc2ccccc2O1 (configuration not stated),-0.3,-2.5,-10.6,5.7,-1.6,.,.,.,.
O=C1NC(c2ccccc2)c2c(-c3ccccc3)n[nH]c21 (configuration not stated),.,.,.,-4.3,0.6,.,.,.,.
O=C(c1nc2ccc(Cl)cn2c1CN1CCC(CO)CC1)N1CCc2ccccc2C1,-0.8,-0.2,-4.1,-14.1,0.8,.,.,.,.
COc1ccccc1CC(=O)Nc1nc(-c2ccc(F)c(F)c2)cs1,2.9,0.0,-9.0,51.1*,-0.7,22.2*,40.4,9.5,13.3
Cc1cccc(-c2noc(-c3ccccc3C(=O)NCc3ccco3)n2)c1,-0.6,-2.7,-8.9,52.5*,16.1,25.6*,35.2,4.5,4.1
O=C(CCS(=O)(=O)c1ccc(Cl)cc1)NCCN1C(=O)S/C(=C\c2ccccc2F)C1=O,11.9,15.2,-15.3,70.7*,14.4,38.4*,38.0,11.4,7.1
CCOC(=O)c1cnc2ccc(C)cc2c1Nc1ccc(N2CCOCC2)cc1,-0.8,-1.5,-5.8,61.5*,10.4,30.4*,58.0*,12.8*,19.2
COCc1ccc(C(=O)Nc2cccc(S(=O)(=O)N(C)c3ccccc3)c2)cc1,6.9,10.6,-11.8,53.4*,10.3,31.8*,37.7,8.4,5.5
O=C(COC(=O)c1cccc(S(=O)(=O)N2CCc3ccccc32)c1)Nc1ccc(Cl)cn1,2.0,2.0,1.9,3.0,-0.2,.,.,.,.
NS(=O)(=O)c1ccc(CCNC(=O)c2ccc3c(c2)N(Cc2ccccc2)CCS3)cc1,2.4,3.7,-12.6,82.6*,7.6,38.8*,61.8*,7.7,7.3
COc1ccc(CCNC(=O)c2cc(-c3cc(Cl)ccc3O)n[nH]2)cc1OC,15.9,6.3,-8.8,60.5*,14.0,39.0*,53.9*,12.8*,15.4
COc1cc(C(C)=O)ccc1OCC(=O)Nc1ccccc1N1CCCCC1,-1.3,-3.1,-4.9,54.9*,3.5,8.9,37.1,2.9,9.5
SMILES,V1aR counter,OXTR ag,OXTR potentiator,TAAR1 antagonist,TAAR1 ag,TAAR1 nonsel count,TAAR1 antag conf,Ga16 nonsel ag,TAAR1 ag counter
COC1OC(COCc2ccccc2)C2OC(C)(C)OC2C1O (configuration not stated),.,.,.,-10.5,0.3,.,.,.,.
O=C(CCCCCn1c(=S)[nH]c2ccc(N3CCOCC3)cc2c1=O)NCc1ccccc1Cl,-0.9,-0.7,-2.9,-18.2,2.8,.,.,.,.
CC(C)(C)OC(=O)NCCCCCNC(=O)c1nc[nH]c1C(=O)N1CCc2ccccc2C1,1.1,0.0,-5.2,76.2*,22.1,33.9*,51.8*,11.0,13.6
CC(C)(C)N1C(=O)c2ccc(C(=O)Nc3ccc(O)cc3)cc2C1=O,0.7,0.2,-7.0,63.3*,12.3,23.6*,25.7,6.6,6.0
COc1ccccc1-n1cnnc1SCC(=O)NC1CCCC1,1.1,0.3,1.9,-4.5,1.8,.,.,.,.
CC(C)COc1cccc(C(=O)N(CC(=O)Nc2ccccc2C(F)(F)F)Cc2ccco2)c1,-0.5,-0.4,-8.9,60.6*,8.7,17.8,41.2,6.4,8.6
Cc1ccc(O)c(NC(=O)c2ccc3c(c2)C(=O)N(Cc2cccnc2)C3=O)c1,2.8,4.8,-11.3,76.8*,20.7,33.8*,59.2*,12.6*,13.7
COc1ccc(C2=NOC(Cn3nc(C(=O)NCC4CC4)cc3-c3ccccc3)C2)cc1 (configuration not stated),-0.2,0.8,-12.3,72.1*,14.2,34.1*,49.3*,6.5,5.2
Cc1cccc(C(=O)NNC(=O)C2CCN(C(=O)OC(C)(C)C)CC2)c1,1.1,-0.4,-2.2,-19.1,1.5,.,.,.,.
O=C(CCCC(=O)NN=Cc1ccccc1Cl)NN=Cc1ccccc1Cl,.,.,.,50.9*,0.9,20.0,26.7,0.9,1.2

# Source: PubChem BioAssay (The Scripps Research Institute Molecular Screening Center)
